Where a name gives a salt, the structure may show the parent alone. Read-outs that look alike come from different tables or passages of the source. Blank lines part the entries; values can stand above or below the compound they belong to.
Columns and labels:
[1] = type: in vivo, human
[2] = design: species or system rhesus macaques; conditions: rhesus monkey, in vivo, sc
[3] = system: R5X4 dual-tropic HIV-1 (strain 89.6); type: cell-based; conditions: seven days, n=4
HIV-infected CD4 T cells = type: cell-based, human; conditions: 1μg/ml drug, seven days, n=4
[4] = system: R5X4 dual-tropic HIV-1 (strain 89.6); type: cell-based; conditions: 0.1-1μg/ml TDF, seven days, n=6
[5] = system: R5X4 dual-tropic HIV-1 (strain 89.6); type: cell-based; conditions: 1μg/ml drug, seven days, n=3
In short: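 Anti-CD3 (1μg/ml plate-bound) plus IL2 (100ng/ml) stimulated CD4 T cells for 48 hrs at 37°C/5%CO2. Cells were infected at MOI 0.1 for 48 hrs with IL2, then 5×10^5 were seeded directly onto mature adipocytes differentiated from 5×10^4 preadipocytes/well. Co-culture ran seven days with IL-2 and drug. Read-out was intracellular p24 by flow cytometry (clone KC57) after viability dye; singlet wells per condition.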

[6] = system: R5X4 dual-tropic HIV-1 (strain 89.6); type: cell-based; conditions: 0.1-1μg/ml TDF, seven days, n=6; remark: listed apart in the source
[7] = system: R5X4 dual-tropic HIV-1 (strain 89.6); type: cell-based; conditions: 0.1-1μg/ml TDF, n=5
In short: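 Infected CD4 T cells (5×10^5; anti-CD3/IL2-activated, MOI 0.1) were placed in 0.4μm-pore transwells above mature adipocytes in adipocyte maintenance medium. Drug was added to the lower wells just before, with 100ng/ml IL-2, for 6-7 days. Read-out was supernatant p24 by ELISA, reported as percent change relative to untreated. Singlet wells; experiments repeated with different donor cells; mean±sem.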

[8] = direct contact co-culture with adipocytes

Structure (SMILES): Nc1ccn([C@@H]2CS[C@H](COP(=O)(O)OP(=O)(O)OP(=O)(O)O)O2)c(=O)n1 [3TC-TP]
concentration in serum ([1]; human, in vivo): 37 ng/mL
intracellular concentration in tissues examined (tissue not specified) ([1]; human, in vivo): undetectable
intracellular concentration in visceral AT-SVF cells ([1]; human, in vivo): undetectable

Structure (SMILES): Nc1nc(=O)c2ncn([C@H]3C=C[C@@H](COP(=O)(O)OP(=O)(O)OP(=O)(O)O)C3)c2[nH]1 [CBV-TP]
intracellular concentration in tissues examined (tissue not specified) ([1]; human, in vivo): undetectable
intracellular concentration in visceral AT-SVF cells ([1]; human, in vivo): undetectable

Structure (SMILES): Nc1nc(=O)n([C@@H]2CS[C@H](COP(=O)(O)OP(=O)(O)OP(=O)(O)O)O2)cc1F [FTC-TP]
concentration in serum ([1]; human, in vivo): 2,687 ng/ml
intracellular concentration in PBMC ([1]; human, in vivo): 14,682 fmol/million cells
intracellular concentration in lymph node cells ([1]; human, in vivo): 1,053 fmol/million cells
intracellular concentration in tissues examined (tissue not specified) ([1]; human, in vivo): undetectable
intracellular concentration in subcutaneous AT-SVF cells ([1]; human, in vivo, sc): 4,459 fmol/million cells
intracellular concentration in subcutaneous adipocytes ([1]; human, in vivo, sc): 11 fmol/million cells
intracellular concentration in PBMC [2]: 700-1,400 fmol/million cells
intracellular concentration in lysates of AT-SVF fractions [2]: undetectable
intracellular concentration in lysates of adipocyte fractions [2]: undetectable

Structure (SMILES): CC(C)OC(=O)[C@H](C)N[P@](=O)(CO[C@H](C)Cn1cnc2c(N)ncnc21)Oc1ccccc1 [TAF, tenofovir alafenamide]
reduced HIV replication (intracellular p24) ([3]; 0.1-1μg/ml TAF, in the presence of adipocytes): 1-64%
reduced HIV replication (intracellular p24) ([3]; 0.1-1μg/ml TAF, medium alone): 40-98%
CD69+p24+ expression (HIV-infected CD4 T cells; co-culture with adipocytes): 8-12%
CD69+p24+ expression (HIV-infected CD4 T cells; medium alone): < 2%

Structure (SMILES): CC(C)OC(=O)OCOP(=O)(CO[C@H](C)Cn1cnc2c(N)ncnc21)OCOC(=O)OC(C)C [TDF, tenofovir disoproxil fumarate]
reduced HIV replication (intracellular p24) ([3]; 0.5-2μg/ml TDF, in the presence of adipocytes): 15-38%
reduced HIV replication (intracellular p24) ([3]; 0.5-2μg/ml TDF, medium alone): 60-95%
CD69+p24+ expression (HIV-infected CD4 T cells; co-culture with adipocytes): 8-12%
CD69+p24+ expression (HIV-infected CD4 T cells; medium alone): < 2%
effect of Caco-2 cells on antiviral activity [4]: neither preadipocytes or Caco-2 cells significantly affected
HIV production (p24+) [5, 8]: 55-60%
HIV production (p24+) ([5]; medium alone): 15-16 % p24+
effect of preadipocytes on antiviral activity [6]: neither preadipocytes or Caco-2 cells significantly affected
reduced HIV replication (extracellular p24 by ELISA) ([7]; in the presence of adipocytes): 4-41%
reduced HIV replication (extracellular p24 by ELISA) ([7]; medium alone): 57-85%

Structure (SMILES): C[C@@H](Cn1cnc2c(N)ncnc21)OCP(=O)(O)OP(=O)(O)OP(=O)(O)O [TFV-DP]
concentration in serum ([1]; human, in vivo): 246 ng/mL
intracellular concentration in PBMC ([1]; human, in vivo): 633 fmol/million cells
intracellular concentration in tissues examined (tissue not specified) ([1]; human, in vivo): undetectable
intracellular concentration in subcutaneous AT-SVF cells ([1]; human, in vivo, sc): 724 fmol/million cells
intracellular concentration in subcutaneous adipocytes ([1]; human, in vivo, sc): 7 fmol/million cells
intracellular concentration in PBMC [2]: 80-770 fmol/million cells
intracellular concentration in lysates of AT-SVF fractions [2]: undetectable
intracellular concentration in lysates of adipocyte fractions [2]: undetectable

Structure (SMILES): Nc1nc(NC2CC2)c2ncn([C@H]3C=C[C@@H](CO)C3)c2n1 [abacavir]
intracellular concentration in lymph node cells ([1]; Pt.06): undetectable
intracellular concentration in visceral adipocytes ([1]; Pt.06): undetectable

Structure (SMILES): C[C@H](Cn1cnc2c(N)ncnc21)OCP(=O)(O)O [tenofovir]
reduced HIV replication (intracellular p24) ([3]; 1-5μg/ml tenofovir, in the presence of adipocytes): 5-43%
reduced HIV replication (intracellular p24) ([3]; 1-5μg/ml tenofovir, medium alone): 65-91%
CD69+p24+ expression (HIV-infected CD4 T cells; co-culture with adipocytes): 8-12%
CD69+p24+ expression (HIV-infected CD4 T cells; medium alone): < 2%
HIV production (p24+) [5, 8]: 55-60%
HIV production (p24+) ([5]; medium alone): 15-16 % p24+

Continued, values first:

intracellular concentration in tissues examined (tissue not specified) ([1]; Pt.07): undetectable
Structure (SMILES): COC(=O)N[C@H](C(=O)N[C@@H](Cc1ccccc1)[C@@H](O)CN(Cc1ccc(-c2ccccn2)cc1)NC(=O)[C@@H](NC(=O)OC)C(C)(C)C)C(C)(C)C [atazanavir]

intracellular concentration in visceral AT-SVF cells ([1]; Pt.01): undetectable
intracellular concentration in lymph node cells ([1]; Pt.03): 793 fmol/million cells
intracellular concentration in subcutaneous AT-SVF cells ([1]; Pt.03): 129 fmol/million cells
intracellular concentration in subcutaneous adipocytes ([1]; Pt.03): 151 fmol/million cells
intracellular concentration in lymph node cells ([1]; Pt.04): 749 fmol/million cells
intracellular concentration in subcutaneous AT-SVF cells ([1]; Pt.04): 1,439 fmol/million cells
intracellular concentration in subcutaneous adipocytes ([1]; Pt.04): 382 fmol/million cells
intracellular concentration in subcutaneous AT-SVF cells ([1]; Pt.07): 4 fmol/million cells
concentration in serum ([1]; Pt.08): 1,324 ng/ml
intracellular concentration in PBMC ([1]; Pt.08): 46 fmol/million cells
intracellular concentration in lymph node cells ([1]; Pt.08): 17 fmol/million cells
intracellular concentration in subcutaneous AT-SVF cells ([1]; Pt.08): 449 fmol/million cells
intracellular concentration in subcutaneous adipocytes ([1]; Pt.08): 363 fmol/million cells
Structure (SMILES): C[C@@H]1CCO[C@H]2Cn3cc(C(=O)NCc4ccc(F)cc4F)c(=O)c(O)c3C(=O)N12 [dolutegravir]

intracellular concentration in PBMC ([1]; Pt.05): undetectable
intracellular concentration in subcutaneous AT-SVF cells ([1]; Pt.05): 339 fmol/million cells
Structure (SMILES): COc1cc2c(cc1Cc1cccc(Cl)c1F)c(=O)c(C(=O)O)cn2[C@H](CO)C(C)C [elvitegravir]

intracellular concentration in visceral adipocytes ([1]; Pt.06): 139 fmol/million cells
Structure (SMILES): Cc1ccnc2c1NC(=O)c1cccnc1N2C1CC1 [nevirapine]

intracellular concentration in tissues examined (tissue not specified) ([1]; Pt.07): undetectable
Structure (SMILES): CC(C)c1nc(CN(C)C(=O)N[C@H](C(=O)N[C@@H](Cc2ccccc2)C[C@H](O)[C@H](Cc2ccccc2)NC(=O)OCc2cncs2)C(C)C)cs1 [ritonavir]

Reference: PMC5955795 (Antiviral research, 2018)
